We go through 22 compounds from ChEMBL document CHEMBL1122375, “Synthesis and biological evaluation of 2-fluoro-8-azaadenosine and related compounds” (J Med Chem, 1983).

In data set [1] the test system is HEp-2. Nature of the data set: Cytotoxicity against H.Ep cells. The class given is functional, cell-based. The following applies: Homo sapiens. A digest of the protocol: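 H.Ep.-2 human cell culture cytotoxicity screen. Value is the drug concentration that inhibits cell growth to 50% of untreated controls.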
Another data set is filed under the species Bos taurus. Nature of the data set: Kinetic parameter in calf intestine adenosine deaminase. Type of data set: ADME. The following applies: cattle, in vitro.
The subject of data set [2] is HEp-2. Nature of the data set: Cytotoxicity against H.Ep cells in the presence of 0.1 ug/mL pentostatin. The class given is functional, cell-based. The settings on record: Homo sapiens. In outline:
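H.Ep.-2 cell culture cytotoxicity screen with pentostatin at 0.1 µg/mL in the medium. Value is the drug concentration that inhibits cell growth to 50% of controls.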

Data set [3] has as its system P388. Nature of the data set: Percent increase in life span of P388 leukemia cells (10e6) infected(ip) mice at dose of 50 (400) mg/kg, ip: qd 1-5 schedule. Type of data set: functional, Mus musculus.
Data set [4] relates to P388. Nature of the data set: Percent increase in life span of P388 leukemia cells (10e6) infected(ip) mice at dose of 6(50) mg/kg, ip: qd 1-9 schedule. Type of data set: functional, Mus musculus.
For data set [5], the system named is P388. Nature of the data set: Percent increase in life span of P388 leukemia cells (10e6) infected(ip) mice at dose of 50 (200) mg/kg, ip: qd 1-5 schedule.
The subject of data set [6] is P388. Nature of the data set: Percent increase in life span of P388 leukemia cells (10e6) infected(ip) mice at dose of 400 (400) mg/kg, ip: day 1 only. Type of data set: functional, Mus musculus.

The structures appear in SMILES notation. pIC50: −log10 of the molar value. A value given as a limit tells only on which side of the number the result lay.

In general, pIC50 refers to −log10 of the IC50, conventionally taken in molar units. In the case of `Nc1nc(O)nc2nn(C3O[C@H](CO)[C@@H](O)[C@H]3O)nc12` (some centres undefined), the negative-log IC50 (pIC50) in the data set with HEp-2 [1] was less than 4.12.

The Vmax is the top rate of the reaction or transport when substrate is in excess. Consider `Nc1nc(N)c2ncn([C@@H]3O[C@H](CO)[C@@H](O)[C@H]3O)c2n1`, for which the Vmax in the data set listed under Bos taurus was determined as 119 µM/min/mg.

Consider `COc1ncnc2c1nnn2[C@@H]1O[C@H](CO)[C@@H](O)[C@H]1O`, for which, in the data set filed under Bos taurus, the maximum rate (Vmax) is 27 µM/min/mg. As for `CS(=O)(=O)c1nc(N)c2nn(C3O[C@H](CO)[C@@H](O)[C@H]3O)nc2n1` (some centres undefined), in the data set on HEp-2 [1], the negative logarithm of the IC50 (pIC50) was 4.66. With `Nc1nc(F)nc2c1ncn2[C@@H]1O[C@H](CO)[C@@H](O)[C@H]1O`, in the data set filed under Bos taurus, the Vmax was 0.78 µM/min/mg. Consider `Nc1ncnc2c1nnn2[C@H]1C[C@H](O)[C@@H](CO)O1`, for which the Vmax in the data set listed under Bos taurus amounted to 2000 µM/min/mg. Further, the pIC50 in the data set on HEp-2 [2] was less than 4.60; with HEp-2 [1], 5.00. In the data set on HEp-2 [1], `CSc1nc(N)c2nnn(C3O[C@H](CO)[C@@H](O)[C@H]3O)c2n1` (some centres undefined) gave a pIC50 of less than 3.89. `CSc1nc(N)c2nn(C3O[C@H](CO)[C@@H](O)[C@H]3O)nc2n1` (some centres undefined) gave a pIC50 in the data set on HEp-2 [1] of 4.60. For orientation: ILS means the gain in survival time of treated over control animals, in per cent. Low values mean a small benefit in survival, high ones a large benefit in survival. On to `CS(=O)(=O)c1nc(N)c2nnn(C3O[C@H](CO)[C@@H](O)[C@H]3O)c2n1` (some centres undefined), for which, in the data set on HEp-2 [1], the pIC50 was 4.85. The same compound returned an ILS with P388 [3] of 38%. With `Nc1nc(F)nc2c1nnn2[C@H]1C[C@H](O)[C@@H](CO)O1`, the pIC50 in the data set with HEp-2 [1] was 4.15. In the data set with HEp-2 [1], `Nc1nc(O)c2[nH]nnc2n1` [8-AZAGUANINE] showed a pIC50 of 5.70. Regarding `Nc1nc(N)c2nnn([C@@H]3O[C@H](CO)[C@@H](O)[C@H]3O)c2n1`, in the data set listed under Bos taurus, the maximal velocity (Vmax) was 23 µM/min/mg. For the same compound, the negative-log IC50 (pIC50) in the data set with HEp-2 [2] is less than 4.70; in the data set on HEp-2 [1] it was 6.15. In addition, in the data set on P388 [4], the ILS came to 25%. Regarding `Nc1ncnc2c1nnn2[C@@H]1O[C@H](CO)[C@@H](O)[C@H]1O`, the Vmax in the data set filed under Bos taurus was determined as 1500 µM/min/mg. For the same compound, the pIC50 in the data set on HEp-2 [2] is greater than 7.70; in the data set with HEp-2 [1] it was 6.15. In the case of `Nc1nc(F)nc2c1nnn2C1O[C@H](CO)[C@@H](O)[C@H]1O` (some centres undefined), the maximum rate (Vmax) in the data set filed under Bos taurus was 5 µM/min/mg. The negative-log IC50 (pIC50) with HEp-2 [2] and with HEp-2 [1] was 5.70 throughout. Besides, in the data set on P388 [5], the increase in life span (ILS) was 21%.

In the case of `Nc1nc(F)nc2nn(C3O[C@H](CO)[C@@H](O)[C@H]3O)nc12` (some centres undefined), in the data set on HEp-2 [1], the negative-log IC50 (pIC50) was less than 4.12. Regarding `COc1ncnc2c1ncn2[C@@H]1O[C@H](CO)[C@@H](O)[C@@H]1O`, the maximum rate (Vmax) in the data set listed under Bos taurus came to 2 µM/min/mg.

`CCOc1nc(N)c2nnn(C3O[C@H](CO)[C@@H](O)[C@H]3O)c2n1` (some centres undefined): in the data set with HEp-2 [1], the pIC50 is less than 4.12.

In the data set with HEp-2 [1], `Nc1nc(N)c2nn(C3O[C@H](CO)[C@@H](O)[C@H]3O)nc2n1` (some centres undefined) showed a negative logarithm of the IC50 (pIC50) of less than 4.12. The same compound registered an ILS with P388 [6] of 0%.

`Nc1ncnc2c1ncn2[C@@H]1O[C@H](CO)[C@@H](O)[C@@H]1O` [VIDARABINE]: in the data set listed under Bos taurus, the Vmax is 94 µM/min/mg. On to `Nc1nc(O)c2nnn(C3O[C@H](CO)[C@@H](O)[C@H]3O)c2n1` (some centres undefined), for which, in the data set with HEp-2 [1], the pIC50 was 5.70. Consider `Nc1ncnc2c1ncn2[C@@H]1O[C@H](CO)[C@@H](O)[C@H]1O` [ADENOSINE], for which, in the data set filed under Bos taurus, the maximal velocity (Vmax) turned out to be 435 µM/min/mg. Same read-out and setting: for `Nc1ncnc2c1nnn2[C@@H]1O[C@H](CO)[C@@H](O)[C@@H]1O` the value was 75 µM/min/mg.
